These results are taken from ChEMBL document CHEMBL1129428 (J Med Chem, 1996).

Bounds are passed on as bounds.

Series [1] in a line: Partition coefficient (logP). The note with it: octanol/water. It is filed as physicochemical. Summed up:
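Partition between 1-octanol and buffer at pH 7.4, with solutions prepared in 1-octanol before buffer is added. Quantified by UV, using λmax and ε values measured in 1-octanol.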

In series [2] the test system is Mus musculus. As to the kind of experiment: Anticonvulsant activity after intraperitoneal injection into mice by using MES screen test after 0.5 hr. Type of series: functional.
The test system of series [3] is Mus musculus. As to the kind of experiment: Anticonvulsant activity after intraperitoneal injection into mice measured in a maximal electroshock scree (MES) screen. It is filed as functional. (In general: In the maximal electroshock model the usual endpoint is tonic extension of the hind limbs.)
Series [4] deals with Mus musculus. As to the kind of experiment: Anticonvulsant activity after intraperitoneal injection into mice by using scPTZ screen after 0.5 hr. It is filed as functional.
Series [5] has as its system Mus musculus. As to the kind of experiment: Toxicity after intraperitoneal injection into mice by using toxicity screen test after 0.5 hr. The note with it: in vivo, ip. Type of series: organism-based. The procedure, abridged:
(§1)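 Mice injected intraperitoneally at 30, 100 and 300 mg/kg and examined 0.5 and 4 h afterwards. Each entry is the minimum dose giving activity (MES protection, scPTZ protection, or rotorod failure for neurotoxicity) in half or more of the mice. Activity is called absent if nothing occurs at 300 mg/kg.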

The test system of series [6] is Mus musculus. As to the kind of experiment: Compound was tested for toxicity after intraperitoneal injection into mice by using toxicity screen test after 4 hr. Type of series: organism-based. The note with it: in vivo, ip. The procedure, abridged: as §1
Series [7] has as its system Mus musculus. The series can be described thus: Compound was tested for anticonvulsant activity after intraperitoneal injection into mice by using MES screen test after 1 hr. Type of series: functional. The note with it: ip. The procedure, abridged:
(§2)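 Quantitative intraperitoneal mouse testing in the MES, scPTZ or rotorod neurotoxicity screens at the peak time given for each compound (0.25–2 h). ED50 or TD50 reported in mg/kg with 95% CI and slope (SE).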

Series [8] in a line: Compound was tested for toxicity after intraperitoneal injection into mice by using neurotoxicity screen test after 2 hr. It is filed as organism-based. The note with it: mouse, in vivo, ip. The procedure, abridged: as §2
In series [9] the test system is Rattus norvegicus. As to the kind of experiment: Compound was tested for anticonvulsant activity after Oral Administration into Rats by using MES screen test after 4h,dose 12.5 mg/kg; number of rats out of four which were protected. Type of series: functional. Summed up:
(§3)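 Rats received the compound orally. […] Rats were tested in the MES screen at 0.25, 0.5, 1, 2 and 4 h. Each value is the number of rats protected out of 4. The test followed NINDS procedures.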

Series [10] relates to Rattus norvegicus. The series can be described thus: Compound was tested for anticonvulsant activity after Oral Administration into Rats by using MES screen test after 0.25h,dose 12.5 mg/kg; number of rats out of four which were protected. It is filed as functional. Summed up: as §3
Series [11] deals with Rattus norvegicus. As to the kind of experiment: Anticonvulsant activity after oral administration into rats. The arrangement: concentration or dose not given beside the values. Type of series: functional.
In series [12] the test system is Rattus norvegicus. The series can be described thus: Compound was tested for anticonvulsant activity after Oral Administration into Rats by using MES screen test after 1h,dose 12.5 mg/kg; number of rats out of four which were protected. Type of series: functional. Summed up:
as §3

Series [13] has as its system Rattus norvegicus. The series can be described thus: Compound was tested for anticonvulsant activity after Oral Administration into rat by using MES screen test after 2 hr. It is filed as functional. The procedure, abridged:
(§4)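 Rats dosed orally, typically at 50 mg/kg first, then mostly 12.5 mg/kg (some compounds at 30 mg/kg), and tested by maximal electroshock. Four rats per compound, scored at 0.25, 0.5, 1, 2 and 4 h as the number of rats protected out of 4.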

Series [14] in a line: Compound was tested for toxicity after oral administration in rat by using neurotoxicity screen test after 4 hr. Type of series: organism-based. The note with it: in vivo. Summed up:
(§5)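 Rat neurotoxicity after oral dosing, observed at 0.25, 0.5, 1, 2, 4, 6, 8 and 24 h (8 h omitted for one compound).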

In series [15] the test system is Mus musculus. The series can be described thus: Compound was tested for anticonvulsant activity after intraperitoneal injection into mice by using scPTZ screen test after 1 hr. It is filed as functional. The note with it: ip. The procedure, abridged:
as §2

The test system of series [16] is Rattus norvegicus. The series can be described thus: Compound was tested for anticonvulsant activity after Oral Administration into Rats by using MES screen test after 2h,dose 12.5 mg/kg; number of rats out of four which were protected. Type of series: functional. The procedure, abridged: as §3
The subject of series [17] is Rattus norvegicus. The series can be described thus: Compound was tested for anticonvulsant activity after Oral Administration into Rats by using MES screen test after 4h,dose 50 mg/kg; number of rats out of four which were protected. It is filed as functional. Summed up:
as §3

The subject of series [18] is Rattus norvegicus. The series can be described thus: Compound was tested for anticonvulsant activity after Oral Administration into Rats by using MES screen test after 2h,dose 50 mg/kg; number of rats out of four which were protected. It is filed as functional. The procedure, abridged:
as §3

The subject of series [19] is Rattus norvegicus. As to the kind of experiment: Compound was tested for anticonvulsant activity after Oral Administration into Rats by using MES screen test after 0.25h,dose 50 mg/kg; No activity was demonstarted. It is filed as functional, organism-based. The arrangement: dose 50 mg/kg. The procedure, abridged: as §3
In series [20] the test system is Rattus norvegicus. The series can be described thus: Compound was tested for anticonvulsant activity after Oral Administration into Rats by using MES screen test after 0.5h,dose 50 mg/kg; No activity was demonstarted. Type of series: functional, organism-based. Set-up: dose 50 mg/kg. The procedure, abridged:
as §3

Series [21] deals with Rattus norvegicus. The series can be described thus: Compound was tested for anticonvulsant activity after Oral Administration into Rats by using MES screen test after 1h,dose 50 mg/kg; number of rats out of four which were protected. It is filed as functional. Summed up:
as §3

Series [22] relates to Rattus norvegicus. The series can be described thus: Compound was tested for anticonvulsant activity after Oral Administration into Rats by using MES screen test after 0.5h,dose 50 mg/kg; number of rats out of four which were protected. Type of series: functional. Summed up: as §3
The subject of series [23] is Mus musculus. As to the kind of experiment: Anticonvulsant activity after intraperitoneal injection into mice by using scPTZ screen test after 4 hr. Type of series: functional.
The subject of series [24] is Rattus norvegicus. The series can be described thus: Compound was tested for anticonvulsant activity after Oral Administration into Rats by using MES screen test after 0.25h,dose 12.5 mg/kg; No activity was demonstarted. It is filed as functional, organism-based. The arrangement: dose 12.5 mg/kg. Summed up: as §3
The subject of series [25] is Rattus norvegicus. The series can be described thus: Compound was tested for anticonvulsant activity after Oral Administration into Rats by using MES screen test after 0.5h,dose 12.5 mg/kg; No activity was demonstarted. Type of series: functional, organism-based. Set-up: dose 12.5 mg/kg. The procedure, abridged:
as §3

The test system of series [26] is Rattus norvegicus. As to the kind of experiment: Compound was tested for anticonvulsant activity after Oral Administration into Rats by using MES screen test after 1h,dose 12.5 mg/kg; No activity was demonstarted. It is filed as functional, organism-based. The arrangement: dose 12.5 mg/kg. The procedure, abridged: as §3
The subject of series [27] is Rattus norvegicus. The series can be described thus: Compound was tested for anticonvulsant activity after Oral Administration into rat by using MES screen test after 4 hr. Type of series: functional. The procedure, abridged: as §4
Series [28] is described as follows: Compound was tested for toxicity after oral administration in rat by using neurotoxicity screen test after 2 hr. It is filed as organism-based. The note with it: in vivo. The procedure, abridged:
as §5

In series [29] the test system is Rattus norvegicus. The series can be described thus: Compound was tested for anticonvulsant activity after Oral Administration into Rats by using MES screen test after 2h,dose 12.5 mg/kg; No activity was demonstarted. Type of series: functional, organism-based. The arrangement: dose 12.5 mg/kg. The procedure, abridged: as §3
A short description of series [30]: Protection index = TD50/ED50 (MES). It is filed as ADME, organism-based. The note with it: rat, in vivo; read-out: PI.
A short description of series [31]: Compound was tested for toxicity after oral administration in rat by using neurotoxicity screen test after 0.25-24 hr. Type of series: organism-based. The note with it: in vivo. Summed up:
as §5

With `NC(=O)N/N=C/c1ccc(Sc2ccc(F)cc2)cc1`, the logP in series [1] worked out at 2.8. The Dose in the series with Mus musculus [2] was found to be 30 mg/kg; with Mus musculus [3], 30 mg/kg; in the series with Mus musculus [4] it was 30 mg/kg; in the series with Mus musculus [5], 300 mg/kg; in the series with Mus musculus [6], 100 mg/kg. The ED50 in the series on Mus musculus [7] was 12.4 mg/kg; in the series on Rattus norvegicus [13], 4.98 mg/kg; with Mus musculus [15], above 120 mg/kg. In [8], the TD50 at 2 h is 88 mg/kg. For the same compound, the Activity in the series on Rattus norvegicus [9] was 4; in the series on Rattus norvegicus [10] it was 1; with Rattus norvegicus [11], 3; in the series on Rattus norvegicus [12] it was 4; with Rattus norvegicus [16], 4. The compound further displayed a TD50 at 4 h in series [14] of 183 mg/kg.
In the case of `NC(=O)N/N=C\c1ccccc1Oc1ccccc1`, the Activity in the series with Rattus norvegicus [17] is 1; with Rattus norvegicus [18], 1; in the series on Rattus norvegicus [19], “No activity”; in the series with Rattus norvegicus [20], “No activity”; with Rattus norvegicus [21] it was 2.
Take `COc1ccc(Oc2ccc(/C=N/NC(N)=O)cc2)cc1`: the logP in [1] was 1.29. Also, the Dose in the series on Mus musculus [2] was determined as 100 mg/kg; in the series with Mus musculus [3], 100 mg/kg; with Mus musculus [6] it was 300 mg/kg. Moreover, the Activity in the series on Rattus norvegicus [17] is 4; in the series with Rattus norvegicus [18], 4; in the series on Rattus norvegicus [19] it was “No activity”; in the series with Rattus norvegicus [22], 4; in the series on Rattus norvegicus [21], 4.
For `CCCCOc1ccc(Oc2ccc(/C=N/NC(N)=O)cc2)cc1`, the Dose in the series with Mus musculus [2] was 300 mg/kg; with Mus musculus [3], 100 mg/kg; in the series with Mus musculus [4] it was 300 mg/kg; in the series on Mus musculus [23] it was 300 mg/kg; with Mus musculus [5], 300 mg/kg; with Mus musculus [6], 300 mg/kg. Moreover, the Activity result in the series with Rattus norvegicus [24] is “No activity”; with Rattus norvegicus [9], 2; with Rattus norvegicus [25], “No activity”; in the series on Rattus norvegicus [26], “No activity”; in the series with Rattus norvegicus [29] it was “No activity”. It took a dose of 45.8 mg/kg to reach the 50% effect level in the series with Rattus norvegicus [27] (ED50). The compound further returned a TD50 at 2 h in series [28] above 100 mg/kg. Besides, in series [30], the selectivity ratio was above 2.18.
For `Cc1ccccc1Oc1ccc(/C=N/NC(N)=O)cc1`, the Dose in the series with Mus musculus [2] came to 30 mg/kg; in the series on Mus musculus [3] it was 100 mg/kg; in the series with Mus musculus [4] it was 100 mg/kg; with Mus musculus [23], 100 mg/kg; in the series on Mus musculus [5] it was 300 mg/kg; in the series on Mus musculus [6] it was 300 mg/kg. The Activity result in the series with Rattus norvegicus [24] was “No activity”; with Rattus norvegicus [9], 4; in the series with Rattus norvegicus [11], 4; in the series with Rattus norvegicus [12], 3; in the series with Rattus norvegicus [16], 4. It took a dose of 5.65 mg/kg to reach the 50% effect level in the series with Rattus norvegicus [13] (ED50). The compound also yielded a TD50 in series [31] above 500 mg/kg. For the same compound, in [30], the selectivity ratio is above 88.

For orientation: logP means the decadic logarithm of the partition coefficient of the neutral form, usually between octanol and water. As a reminder, the ED50 is the midpoint of the dose-response relation. By TD50 is commonly meant the 50% point of the dose-response relation for the toxic effect studied.
